Assay results from different studies.
Lines come from different studies, so protocols differ.
Target: Angiopoietin-1 receptor (TEK, Homo sapiens, UniProt Q02763)

N[C@H]1CCN(c2nccc(-c3cnn4ncccc34)n2)C1
remaining binding (binding; 1 µM): 84%

Cc1cnc(Nc2ccc(C(=O)N3CCC(N4CCCC4)CC3)cc2)nc1-c1cc2ccccc2s1
remaining binding (binding; competition with immobilised ligand; 1 µM): 11%

CN(C)C(=O)Cn1cc(-c2nc(C3(c4ccc(-c5cnc(N)nc5)cc4)CC3)no2)cn1
remaining binding (cell-free assay; competition with immobilised ligand; 1 µM): 88%

C[C@@H](c1ccc(-n2cnc3c(N)ncnc32)cc1)N1CCc2nn(C)c(Cc3ccccc3)c2C1=O
remaining binding (binding; competition with immobilised ligand; 0.1 µM): 81%

F[C@@H]1CCN(c2nccc(-c3cnn4ncccc34)n2)C1
remaining binding (binding; 1 µM): 100%

O=C(NCCCN1CCOCC1)c1ccc(Nc2ncc(Cl)c(-c3ccc(Cl)s3)n2)cc1
remaining binding (binding; competition with immobilised ligand; 1 µM): 47%

COc1ccnn2ncc(-c3ccnc(N(C)C)n3)c12
remaining binding (binding; 1 µM): 100%

c1cncc(-c2cccc(Nc3nccc(NC4CCCCC4)n3)c2)c1
remaining binding (binding; competition with immobilised ligand; 10 µM): 38%

Nc1ncc2c(n1)-c1c([nH]c3ccc(C#CC4CC4)cc13)CCCC2
remaining binding (binding; competition with immobilised ligand; 1 µM): 100%

O=C(NCC1CCOCC1)c1n[nH]cc1NC(=O)c1c(F)cccc1F
remaining binding (binding; competition with immobilised ligand; 1 µM): 100%

C=CC(=O)N1CCC(C(=O)NCC(=O)N2CCN(c3nc(-c4cnc(N)nc4C(F)F)nc(N4CCOCC4)n3)CC2)CC1
remaining binding (binding; competition with immobilised ligand; 1 µM): 97%

C[C@H]1CCN(c2nccc(-c3cnn4ncccc34)n2)C1
remaining binding (binding; 1 µM): 82%

C[C@@H]1CN(c2ccc3ncc(-c4ccc5[nH]nc(C6CC6)c5c4)n3n2)C[C@H](C)O1
remaining binding (binding; competition with immobilised ligand; 0.5 µM): 100%

C[C@H](NC(=O)c1cnc2n1[C@](C)(Cc1ccc(C#N)cc1)C(=O)N2c1cc(Cl)c(F)c(Cl)c1)C(=O)NC1(c2ccccn2)CC1
remaining binding (cell-free assay; competition with immobilised ligand; 1 µM): 91%

CN(c1nccc(-c2cnn3ncccc23)n1)C1CC1
remaining binding (binding; 1 µM): 100%

O=C(NCc1ncc(C(F)(F)F)cc1Cl)c1ccc2c(c1)C1(CCS(=O)(=O)CC1)[C@H](C1CC1)N2S(=O)(=O)c1ccc(F)cc1
remaining binding (cell-free assay; competition with immobilised ligand; 1 µM): 100%

Cc1cnn2ncc(-c3ccnc(N(C)C)n3)c2c1
remaining binding (binding; 1 µM): 100%

CCS(=O)(=O)c1cc2cc(C[C@@](O)(CC(C)(C)c3ccc(F)cc3C(N)=O)C(F)(F)F)[nH]c2cn1
remaining binding (cell-free assay; competition with immobilised ligand; 1 µM): 94%

CN(C)c1ncc(F)c(-c2cnn3ncccc23)n1
remaining binding (binding; 1 µM): 100%

COc1cc(-c2cn(C3CCc4ccccc4N(CC(F)(F)F)C3=O)nn2)ccc1-n1ccc(C)n1 (stereo not shown)
remaining binding (cell-free assay; competition with immobilised ligand; 1 µM): 81%

CNC(=O)[C@@H]1CC[C@@H](n2c(-c3ccc4cnccc4c3)nc3ccc(C(=O)NCc4cccc(C(N)=O)c4)cc32)C1
remaining binding (binding; competition with immobilised ligand; 1 µM): 100%

CC(=O)C1=C(C)N(c2cccc(C(F)(F)F)c2)C(=O)N[C@@H]1c1ccc(C#N)nc1
remaining binding (cell-free assay; competition with immobilised ligand; 1 µM): 100%

COc1cnc(Nc2cccc(S(N)(=O)=O)c2)nc1N1CCN(c2ccccc2)C(=O)C1
remaining binding (binding; competition with immobilised ligand; 1 µM): 100%

O=C(c1ccc(Nc2nccc(-c3cc4ccccc4s3)n2)cc1)N1CCC(N2CCCC2)CC1
remaining binding (binding; competition with immobilised ligand; 1 µM): 31%

C[C@@H]1CN(c2cc(-c3n[nH]c4ccc(OC5(C)CC5)cc34)ncn2)C[C@H](C)O1
remaining binding (cell-free assay; competition with immobilised ligand; 0.1 µM): 100%
